# Data published in ChEMBL document CHEMBL4017500 (J Med Chem, 2017).
# pIC50: −log10 of the molar value. Active and inactive are the calls of the source. No cut-off for these calls is given here.
# How the values were obtained:
# Bacteria [1] = test: Inhibition of bacterial MBP-fused NDM1 expressed in Escherichia coli BL21(DE3) at 50 uM using chromacef as substrate preincubated for 10 mins followed by substrate addition measured after 20 mins by HTS assay relative to control
# In short: (§1)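 Colorimetric chromacef screen, final 50 mM HEPES, 2 mM CHAPS, pH 7.0. Substrate added at 3 μM (NDM-1, ~3×KM), 7.2 μM (IMP-1) or 16 μM (VIM-2). […] Percent inhibition calculated.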
# [2] = target: Metallo-beta-lactamase type 2 (Serratia marcescens) (UniProt P52699); test: Inhibition of Serratia marcescens IMP1 expressed in Escherichia coli BL21(DE3) at 50 uM using chromacef as substrate preincubated for 10 mins followed by substrate addition measured after 20 mins by HTS assay relative to control; in short: as §1
# Chain of Metallo-beta-lactamase type 2 (Serratia marcescens) (P52699 19-246 limits assumed): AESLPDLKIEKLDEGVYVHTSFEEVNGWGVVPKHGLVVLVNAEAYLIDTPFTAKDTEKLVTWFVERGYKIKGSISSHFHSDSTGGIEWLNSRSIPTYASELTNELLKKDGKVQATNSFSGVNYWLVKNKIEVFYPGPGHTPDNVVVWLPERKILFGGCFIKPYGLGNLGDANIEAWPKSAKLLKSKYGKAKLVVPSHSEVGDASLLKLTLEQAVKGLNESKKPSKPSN
# [3] = target: Beta-lactamase VIM-2 (Pseudomonas aeruginosa) (UniProt Q9K2N0); test: Inhibition of Pseudomonas aeruginosa VIM2 expressed in Escherichia coli BL21(DE3) at 50 uM using chromacef as substrate preincubated for 10 mins followed by substrate addition measured after 20 mins by HTS assay relative to control; in short: as §1
# [4] = Inhibition of bacterial MBP-fused NDM1 expressed in Escherichia coli BL21(DE3) ausing chromacef as substrate preincubated for 20 mins followed by substrate addition measured after 0.3 mins; set-up: species or system Bacteria
# In short: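 Preincubated 20 min, then 3 μM substrate (~3×KM) added. A442 followed ~0.3 min at 25 °C. Activity scaled to uninhibited (100%) and no-enzyme (0%) controls, fitted to a Hill-type equation.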
# Bacteria [5] = test: Binding affinity to bacterial CoCoNDM-1 expressed in Escherichia coli BL21(DE3) assessed as metal stripping at 1 to 2 equiv after 30 mins by UV-Visible spectroscopic method
# In short: (§2)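 Apo-NDM-1 at 300 μM in 50 mM HEPES, 150 mM NaCl, pH 6.8, loaded with 2 molar equiv CoCl2. […] Absorbance read 300–700 nm at 25 °C as difference spectra against buffer blank, normalized at 700 nm.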
# Bacteria [6] = test: Binding affinity to bacterial NDM-1 expressed in Escherichia coli BL21(DE3) assessed as Zn2+ stripping up to 128 uM after 30 mins by equilibrium dialysis method
# In short: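 NDM-1 (8 μM final) in 50 mM HEPES pH 7.5 mixed with compound at 0–128 μM for 30 min. Then dialyzed 4 h against metal-free 50 mM HEPES pH 7.5. Residual Zn(II) measured by ICP-AES at 213.856 nm.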
# Bacteria [7] = test: Binding affinity to bacterial CoCoNDM-1 expressed in Escherichia coli BL21(DE3) assessed as metal stripping at 1 to 2 equiv by 1H NMR spectroscopic method
# In short: (§3)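 Apo-NDM-1 concentrated to ~1 mM and loaded with 2 equiv CoCl2. Samples in 50 mM HEPES, 150 mM NaCl, 10% D2O, pH 6.8. Compounds from 50–100 mM DMSO stocks titrated in ~5 μL aliquots. 1H spectra recorded at 292 K, 300.16 MHz.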
# [8] = Fluorescence quenching activity assessed as reduction in tryptophan fluorescence up to 32 uM after 30 mins by luminescence spectrometric method
# In short: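 NDM-1 (2 μM final) in 50 mM HEPES pH 7.5 with compound at 4–32 μM for 30 min. Excitation 280 nm, emission scanned 300–400 nm, intensity taken at 348 nm. Scaled with buffer as 0% and inhibitor-free enzyme as 100%. Free L-tryptophan (2 μM) run as control.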
# Bacteria [9] = test: Binding affinity to bacterial NDM-1 expressed in Escherichia coli BL21(DE3) assessed as intrinsic tryptophan fluorescence quenching up to 32 uM after 30 mins by luminescence spectrometric method relative to control
# In short: (§4)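 NDM-1 at 2 μM final in 50 mM HEPES pH 7.5 mixed with compound at 4–32 μM, incubated 30 min. Emission scanned 300–400 nm with excitation at 280 nm. Relative tryptophan fluorescence read at 348 nm, with buffer set to 0% and inhibitor-free NDM-1 to 100%. Control run with 2 μM L-tryptophan in place of enzyme.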
# [10] = Inhibition of bacterial MBP-fused NDM1 expressed in Escherichia coli BL21(DE3) ausing fluorocillin as substrate preincubated for 20 mins followed by substrate addition measured at 1 sec time interval for 25 mins by fluorescence assay; set-up: species or system Bacteria
# In short: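 NDM-1 pre-incubated 20 min with inhibitor (final 100 μM to 1 nM) in 50 mM HEPES pH 7.0 with 2 mM CHAPS. Reaction started with fluorocillin (final 87 nM, below KM), NDM-1 final 25 pM. Fluorescence read at λex/em 495/525 nm, 10 reads over ~25 min.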
# Bacteria [11] = test: Binding affinity to bacterial CoCoNDM-1 expressed in Escherichia coli BL21(DE3) assessed as CoCoNDM-1-compound ternary complex formation at 1 equiv by 1H […] spectroscopic method
# Bacteria [12] = test: Binding affinity to bacterial CoCoNDM-1 expressed in Escherichia coli BL21(DE3) assessed as CoCoNDM-1-compound ternary complex formation at 1 to 2 equiv after 30 mins by UV-Visible spectroscopic method; in short: as §2
# Bacteria [13] = test: Binding affinity to bacterial NDM-1 expressed in Escherichia coli BL21(DE3) assessed as increase in intrinsic tryptophan fluorescence up to 32 uM after 30 mins by luminescence spectrometric method relative to control; in short: as §4
# Bacteria [14] = test: Binding affinity to bacterial CoCoNDM-1 expressed in Escherichia coli BL21(DE3) assessed as CoCoNDM-1-compound ternary complex formation at 3 to 5 equiv by 1H NMR spectroscopic method; in short: as §3
smiles,measurement,setting,value
Oc1ccc[nH]c1=S,inhibition,Bacteria [1],> 60%
same,inhibition,[2],> 60%
same,inhibition,[3],> 60%
COc1ccc(CNC(=O)c2cccc(C(=O)O)n2)cc1,pIC50,[4],< 4.30
O=C(O)c1cc(-c2ccccc2)cc(C(=O)O)n1,pIC50,[4],6.00
O=C(O)c1ccc2cccc(O)c2n1,inhibition,Bacteria [1],> 60%
same,inhibition,[2],> 60%
same,inhibition,[3],> 60%
COc1ccc(CNc2cc(C(=O)O)nc(C(=O)O)c2)cc1,pIC50,[4],5.14
O=C(O)CN(CCN(CC(=O)O)CC(=O)O)CC(=O)O,Activity,Bacteria [5],Active
same,Activity,Bacteria [6],Active
same,Activity,Bacteria [7],Active
same,Activity,[8],inactive
same,Activity,Bacteria [9],< 10%
O=C(Cc1ccccc1)Nc1cccc(-c2cc(C(=O)O)nc(C(=O)O)c2)c1,pIC50,[10],6.23
same,pIC50,[4],6.07
O=C(O)c1cccc(C(=O)NCc2cccs2)n1,pIC50,[4],< 4.30
c1cnc2c(c1)ccc1cccnc12,inhibition,Bacteria [1],> 60%
same,inhibition,[2],> 60%
same,inhibition,[3],> 60%
O=C(O)c1cccc(C(=O)NCc2nccs2)n1,pIC50,[4],4.62
O=C(O)c1cc(Cl)cc(C(=O)O)n1,pIC50,[4],5.30
O=C(O)c1cc(-c2ccc(O)cc2)cc(C(=O)O)n1,pIC50,[10],6.41
same,pIC50,[4],6.18
O=C(O)c1cc(NCCc2ccccc2)cc(C(=O)O)n1,pIC50,[4],5.04
O=C(Nc1cccc(-c2cc(C(=O)O)nc(C(=O)O)c2)c1)c1ccccc1,pIC50,[10],6.89
same,pIC50,[4],6.07
C[C@H](CS)C(=O)N1CCC[C@H]1C(=O)O,Activity,Bacteria [11],Active
same,Activity,Bacteria [6],inactive
same,Activity,Bacteria [12],Active
same,Activity,[8],inactive
same,Activity,Bacteria [13],10%
same,Activity,Bacteria [14],Active
O=C(O)c1cc(NCc2ccc3c(c2)OCO3)cc(C(=O)O)n1,pIC50,[4],5.24
CN(C)c1cc(C(=O)O)nc(C(=O)O)c1,pIC50,[4],4.87
CC(C)[C@@H](NC(=O)c1cccc(C(=O)O)n1)C(=O)O,pIC50,[4],4.66
O=C(O)c1cccc(C(=O)NC2CCCCC2)n1,pIC50,[4],< 4.30
CN(C)c1ccc(-c2cc(C(=O)O)nc(C(=O)O)c2)cc1,pIC50,[10],6.72
same,pIC50,[4],6.24
O=C(O)c1cccc(-c2cc(C(=O)O)nc(C(=O)O)c2)c1,pIC50,[10],6.70
same,pIC50,[4],6.05
O=C(O)c1cccc(C(=O)NCc2ccccc2)n1,pIC50,[4],< 4.30
O=C(O)c1cccc(C(=O)NCC2CCCO2)n1 (stereo not drawn),pIC50,[4],< 4.30
COc1cccc(-c2cc(C(=O)O)nc(C(=O)O)c2)c1,pIC50,[10],5.97
same,pIC50,[4],6.10
CC(=O)Nc1cccc(-c2cc(C(=O)O)nc(C(=O)O)c2)c1,pIC50,[10],6.03
same,pIC50,[4],6.00
O=C(O)c1cccc(C(=O)NC2CCCC2)n1,pIC50,[4],< 4.30
